According to ChEMBL document CHEMBL1123413, “Synthesis and biological evaluation of 1-(1,2-benzisothiazol-3-yl)- and (1,2-benzisoxazol-3-yl)piperazine derivatives as potential antipsychotic agents” (J Med Chem, 1986):

Legend:
[1] = target: D(2) dopamine receptor (Rattus norvegicus, UniProt P61169); experiment: In vitro affinity for rat striatal Dopamine receptor D2 labeled with [3H]spiperone
[2] = species on record: Rattus norvegicus; experiment: Inhibition of conditioned avoidance response (CAR); assay type: functional
How it was run: (§1)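 Rats trained to avoid an electric shock, test compound given orally, and block of the conditioned avoidance response scored. ED50 (mg/kg, po) with fiducial limits by the method of Berkson.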

[3] = species on record: Rattus norvegicus; experiment: Compound was tested for the inhibition of apomorphine-induced stereotype; assay type: functional
How it was run: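 In rats, oral test compound was scored for block of apomorphine-induced stereotypy as an in vivo dopamine-system measure. ED50 (mg/kg, po) and fiducial limits by Berkson's method.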

[4] = species on record: Rattus norvegicus; experiment: Compound was tested for its ability to induce catalepsy in rats.; assay type: functional
How it was run: (§2)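 Catalepsy was induced in rats with orally dosed compound as a predictor of extrapyramidal liability. ED50 (mg/kg, po) with fiducial limits by Berkson's method.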

[5] = target: T1, Adrenergic receptor alpha-1 (Rattus norvegicus, UniProt P15823+P23944+P43140)
T1 sequence (P15823 whole entry): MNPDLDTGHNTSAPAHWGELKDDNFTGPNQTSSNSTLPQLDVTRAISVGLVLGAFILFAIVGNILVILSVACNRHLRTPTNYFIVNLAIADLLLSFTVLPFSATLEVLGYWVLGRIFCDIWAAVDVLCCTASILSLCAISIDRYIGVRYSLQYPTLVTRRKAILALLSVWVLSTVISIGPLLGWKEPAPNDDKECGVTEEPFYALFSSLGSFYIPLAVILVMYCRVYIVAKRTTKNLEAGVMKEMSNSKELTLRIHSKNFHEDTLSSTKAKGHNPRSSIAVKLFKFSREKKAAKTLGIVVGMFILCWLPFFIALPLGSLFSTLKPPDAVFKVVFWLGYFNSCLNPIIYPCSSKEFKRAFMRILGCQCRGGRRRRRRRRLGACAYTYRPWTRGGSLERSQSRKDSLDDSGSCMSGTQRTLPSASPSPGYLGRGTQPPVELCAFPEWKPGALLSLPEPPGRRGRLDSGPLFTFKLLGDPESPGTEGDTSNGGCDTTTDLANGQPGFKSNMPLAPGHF
T1 sequence (P23944 whole entry): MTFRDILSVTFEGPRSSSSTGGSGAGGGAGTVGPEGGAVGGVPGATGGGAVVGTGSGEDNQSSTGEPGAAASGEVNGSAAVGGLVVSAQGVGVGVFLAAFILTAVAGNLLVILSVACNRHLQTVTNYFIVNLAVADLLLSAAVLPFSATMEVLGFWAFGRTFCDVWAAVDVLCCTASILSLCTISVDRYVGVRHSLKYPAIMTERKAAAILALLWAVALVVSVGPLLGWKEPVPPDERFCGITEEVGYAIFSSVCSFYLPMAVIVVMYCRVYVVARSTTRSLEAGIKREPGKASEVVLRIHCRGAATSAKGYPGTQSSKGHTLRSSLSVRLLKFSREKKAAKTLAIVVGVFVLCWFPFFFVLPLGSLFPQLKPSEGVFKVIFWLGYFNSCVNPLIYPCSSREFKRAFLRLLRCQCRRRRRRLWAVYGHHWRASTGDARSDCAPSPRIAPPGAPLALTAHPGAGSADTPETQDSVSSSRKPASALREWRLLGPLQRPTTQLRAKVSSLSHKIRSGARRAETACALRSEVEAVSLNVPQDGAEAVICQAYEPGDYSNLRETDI
T1 sequence (P43140 whole entry): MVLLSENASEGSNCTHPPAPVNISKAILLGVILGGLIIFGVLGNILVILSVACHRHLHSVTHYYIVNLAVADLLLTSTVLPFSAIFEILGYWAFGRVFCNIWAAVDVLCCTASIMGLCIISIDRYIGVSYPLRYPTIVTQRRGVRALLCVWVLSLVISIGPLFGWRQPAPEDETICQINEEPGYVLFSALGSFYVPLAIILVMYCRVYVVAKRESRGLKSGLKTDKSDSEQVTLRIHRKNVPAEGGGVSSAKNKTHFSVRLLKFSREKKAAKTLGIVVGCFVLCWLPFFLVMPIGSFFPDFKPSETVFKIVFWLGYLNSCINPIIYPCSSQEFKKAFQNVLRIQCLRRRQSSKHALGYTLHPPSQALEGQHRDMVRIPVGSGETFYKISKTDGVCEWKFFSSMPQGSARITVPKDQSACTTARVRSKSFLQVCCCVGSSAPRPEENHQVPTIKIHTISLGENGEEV

[6] = Lethal dose after peroral administration in mouse; assay type: toxicity, organism-based; details: in vivo, po
[7] = system: Mus musculus; experiment: Compound was tested for inhibition of norepinephrine lethality in mouse when administered perorally; assay type: functional; details: po
How it was run: (§3)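 Groups of 10 nonfasted male mice dosed orally with test compound (initial 100 mg/kg) or vehicle (distilled H2O or 0.5% methocel). Active compounds retested at lower doses, 10 mice/dose, for dose response. ED50 by Berkson's method.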

[8] = system: Mus musculus; experiment: Compound was tested for inhibition of spontaneous motor activity in mouse when administered perorally; assay type: functional; details: po
[9] = system: Rattus norvegicus; experiment: Compound was tested for inhibition of spontaneous motor activity in rat when administered perorally; assay type: functional; details: po
[10] = target: Gamma-aminobutyric acid receptor subunit gamma-1 (Rattus norvegicus, UniProt P23574); experiment: (§4) Inhibition of [3H]muscimol binding to Gamma-aminobutyric acid (GABA-A) receptor
Gamma-aminobutyric acid receptor subunit gamma-1, sequence (P23574 whole entry): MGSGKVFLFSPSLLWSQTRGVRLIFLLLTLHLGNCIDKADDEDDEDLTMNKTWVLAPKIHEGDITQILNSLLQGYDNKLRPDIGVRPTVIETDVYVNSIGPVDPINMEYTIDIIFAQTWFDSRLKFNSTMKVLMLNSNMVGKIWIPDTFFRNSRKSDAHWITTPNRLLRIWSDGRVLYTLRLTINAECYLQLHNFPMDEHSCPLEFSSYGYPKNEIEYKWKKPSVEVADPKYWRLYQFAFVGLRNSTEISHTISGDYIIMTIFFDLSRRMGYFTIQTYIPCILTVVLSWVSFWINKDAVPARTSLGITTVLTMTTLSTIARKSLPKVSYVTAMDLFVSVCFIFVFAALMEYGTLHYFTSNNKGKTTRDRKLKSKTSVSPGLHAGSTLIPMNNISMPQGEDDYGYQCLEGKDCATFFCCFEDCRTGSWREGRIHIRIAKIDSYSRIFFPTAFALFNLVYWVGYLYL

[11] = species on record: Mus musculus; experiment: Oral effective dose against norepinephrine-induced lethality in mouse; assay type: functional; how it was run: as §3
[12] = species on record: Mus musculus; experiment: Oral effective dose against physostigmine-induced lethality in mouse; assay type: functional
How it was run: as §3, with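 “methocel). At 30 min, physostigmine given ip at 1.25 mg/kg, and lethality followed for up to 1 h.” for “methocel).”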

[13] = species on record: Mus musculus; experiment: Oral effective dose against spontaneous motor activity in mouse; assay type: functional
[14] = species on record: Rattus norvegicus; experiment: Oral effective dose against ethanol potentiation in rat; assay type: functional
How it was run: (§5)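 Nonfasted male rats received test drug or vehicle (distilled H2O or 0.5% methocel). EtOH (10 mL of 20% solution/kg, ip) followed at 15, 30, 60 or 120 min post-drug; the vehicle group got it at 15 min. Rats were watched about 10–15 min for loss of righting reflex lasting 1 min. Dose response at peak time used 10/dose; ED50 by Berkson.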

[15] = species on record: Rattus norvegicus; experiment: Oral effective dose against hexobarbatial potentiation in rat; assay type: functional
How it was run: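 Hexobarbital sodium (40 mg/kg, ip) was given to nonfasted male rats 15, 30, 60 or 120 min after test drug, or 15 min after vehicle (distilled H2O or 0.5% methocel). Loss of righting reflex of 1-min duration was scored over about 10–15 min. Dose response at peak-effect time used 10 rats/dose; ED50 and fiducial limits by Berkson.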

[16] = species on record: Rattus norvegicus; experiment: Oral effective dose against spontaneous motor activity in rat; assay type: functional
[17] = target: GABA-A receptor; anion channel; experiment: as §4; assay type: protein-complex assay, Rattus norvegicus
[18] = Binding affinity against histamine receptor was measured using radioligand ([3H]-pyrilamine) binding assay
[19] = system: Mus musculus; experiment: Compound was tested for inhibition of physostigmine lethality in mouse when administered perorally; assay type: functional; details: po
How it was run: as §3, with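 “methocel). At 30 min, physostigmine given ip at 1.25 mg/kg, and lethality followed for up to 1 h.” for “methocel).”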

[20] = system: Rattus norvegicus; experiment: (§6) Compound was tested for inhibition of ethanol potentiation in rat when administered perorally; assay type: functional; details: po
How it was run: (§7)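 Nonfasted male rats given test drug orally, vehicle distilled H2O or 0.5% methocel. Hexobarbital sodium (40 mg/kg) or EtOH (10 mL of 20% solution/kg) given ip at 15, 30, 60 or 120 min postdrug, controls 15 min after vehicle. Loss of righting reflex lasting 1 min scored over about 10–15 min. Dose response at time of peak effect, 10 rats/dose. ED50 and fiducial limits by Berkson's method.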

[21] = system: Rattus norvegicus; experiment: Compound was tested for inhibition of hexobarbatial potentiation in rat when administered perorally; assay type: functional; details: po; how it was run: as §7
[22] = species on record: Rattus norvegicus; experiment: Compound was tested for its ability to induce catalepsy in rats; assay type: functional; how it was run: as §2
[23] = species on record: Rattus norvegicus; experiment: Compound was tested for inhibition of conditioned avoidance response (CAR ); assay type: functional; how it was run: as §1
[24] = system: Rattus norvegicus; experiment: as §6; assay type: functional; details: po; how it was run: as §5; remark: listed apart in the source

D(2) dopamine receptor, sequence (P61169 whole entry): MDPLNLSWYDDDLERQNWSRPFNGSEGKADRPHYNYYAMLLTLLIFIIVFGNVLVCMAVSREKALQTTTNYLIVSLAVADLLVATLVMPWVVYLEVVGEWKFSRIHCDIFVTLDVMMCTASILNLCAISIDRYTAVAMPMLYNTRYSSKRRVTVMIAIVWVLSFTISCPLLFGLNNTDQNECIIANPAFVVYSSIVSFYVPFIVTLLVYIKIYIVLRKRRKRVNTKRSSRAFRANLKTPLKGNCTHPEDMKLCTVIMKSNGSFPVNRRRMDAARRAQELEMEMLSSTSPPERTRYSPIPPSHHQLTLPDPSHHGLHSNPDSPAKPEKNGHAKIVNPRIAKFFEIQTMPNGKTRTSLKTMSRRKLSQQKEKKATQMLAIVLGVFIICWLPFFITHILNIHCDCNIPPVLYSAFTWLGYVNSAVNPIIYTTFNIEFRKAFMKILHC

Structure (SMILES)	IC50 [1] [nM]	IC50 [5] [nM]	ED50 [2] [mg/kg]	ED50 [4] [mg/kg]	further results
CC1CN(c2nsc3ccccc23)CCN1CCCCN1C(=O)CC2(CCCC2)CC1=O (stereo not drawn)	203	–	> 100	–	–
OC(CCCN1CCN(c2noc3ccccc23)CC1)c1ccc(F)cc1 (stereo not drawn)	30	2	1	2.2	ED50 [3]: 2.3 mg/kg
CN(C)CCCN1c2ccccc2Sc2ccc(Cl)cc21 [CHLORPROMAZINE]	–	–	–	4.1	LD50 [6]: 250 mg/kg; ED50 [7]: 2.72 mg/kg; ED50 [8]: 3.6 mg/kg; ED50 [3]: 9.6 mg/kg; ED50 [9]: 17.2 mg/kg
Cl.c1ccc2c(N3CCNCC3)nsc2c1	> 1000	510	> 100	–	–
CSc1ccc2c(c1)N(CCC1CCCCN1C)c1ccccc1S2 (stereo not drawn) [THIORIDAZINE]	–	–	–	–	LD50 [6]: 250 mg/kg; IC50 [10]: > 1000 nM; ED50 [11]: 2.2 mg/kg; ED50 [12]: 45 mg/kg; ED50 [13]: 12.8 mg/kg; ED50 [14]: 56 mg/kg; ED50 [15]: 27.3 mg/kg; ED50 [16]: 33 mg/kg; ED50 [3]: 280 mg/kg
CN1CCN(C2=Nc3cc(Cl)ccc3Nc3ccccc32)CC1 [CLOZAPINE]	–	–	–	> 200	LD50 [6]: 219 mg/kg; IC50 [17]: > 1000 nM; IC50 [18]: 18 nM; ED50 [7]: 3.5 mg/kg; ED50 [19]: 5.4 mg/kg; ED50 [8]: 1.9 mg/kg; ED50 [9]: 17.5 mg/kg; ED50 [20]: 3.23 mg/kg; ED50 [21]: 1.69 mg/kg
O=C(CCCN1CCN(c2noc3ccccc23)CC1)c1ccc(F)cc1	69	5	5.8	–	ED50 [22]: 39.9 mg/kg
CCC1(CC)CC(=O)N(CCCCN2CCN(c3nsc4ccccc34)CC2)C(=O)C1.Cl	49	–	–	–	ED50 [23]: 35.2 mg/kg
CCCC1(C)CC(=O)N(CCCCN2CCN(c3nsc4ccccc34)CC2)C(=O)C1.Cl	55	9	–	–	ED50 [23]: 24.3 mg/kg
OC(CCCN1CCN(c2nsc3ccccc23)CC1)c1ccc(F)cc1 (stereo not drawn)	2	2	2.4	–	ED50 [22]: 5 mg/kg
CC1CN(CCCCN2C(=O)CC3(CCCC3)CC2=O)CCN1c1nsc2ccccc12 (stereo not drawn)	64	–	> 100	–	–
CC1(C)CC(=O)N(CCCCN2CCN(c3nsc4ccccc34)CC2)C(=O)C1	23	4	–	15.2	ED50 [3]: 4.8 mg/kg; ED50 [23]: 4.1 mg/kg
O=C(CCCN1CCC(O)(c2ccc(Cl)cc2)CC1)c1ccc(F)cc1 [HALOPERIDOL]	–	–	2.8	0.58	LD50 [6]: 500 mg/kg; ED50 [7]: 26 mg/kg; ED50 [19]: > 80 mg/kg; ED50 [8]: 0.45 mg/kg; ED50 [24]: 0.28 mg/kg; ED50 [3]: 0.5 mg/kg; ED50 [9]: 0.73 mg/kg
Cl.c1ccc2c(N3CCNCC3)noc2c1	> 1000	165	> 100	–	–
CN1CCN(CCCN2c3ccccc3Sc3ccc(C(F)(F)F)cc32)CC1 [TRIFLUOPERAZINE]	–	350	6.9	3	ED50 [3]: 6.5 mg/kg
O=C(CCCN1CCN(c2nsc3ccccc23)CC1)c1ccc(F)cc1	10	8	7.4	–	ED50 [22]: 16.4 mg/kg

Now from value to compound, other results behind:

IC50 [1] [nM]	IC50 [5] [nM]	Structure (SMILES)	ED50 [2] [mg/kg]	ED50 [4] [mg/kg]	further results
145	3	O=C1CC2(CCCC2)CC(=O)N1CCCN1CCN(c2nsc3ccccc23)CC1	> 100	–	–
> 1000	–	O=C1SC2(CCCC2)C(=O)N1CCCCN1CCCN(c2noc3ccccc23)CC1	> 100	–	–
235	–	O=C1CC2(CCCC2)CC(=O)N1CCCCN1CCCN(c2nsc3ccccc23)CC1	> 100	–	–
145	454	O=C1CC2(CCCC2)CC(=O)N1CCCCN1CCN(c2nc3ccccc3s2)CC1	> 100	–	–
440	33	O=C1CSC(=O)N1CCCCN1CCN(c2noc3ccc(Cl)cc23)CC1	> 100	–	–
53	0.9	Cl.O=C1CSC(=O)N1CCCCN1CCN(c2nsc3ccccc23)CC1	–	–	ED50 [23]: 27.8 mg/kg
240	1	O=C1CSC(=O)N1CCCCN1CCN(c2noc3ccccc23)CC1	8.3	11.7	–
360	46	O=C1CC2(CCCC2)CC(=O)N1CCCCN1CCN(c2noc3ccc(Cl)cc23)CC1	> 100	–	–
42	9	Cl.O=C1SC2(CCCC2)C(=O)N1CCCCN1CCN(c2nsc3ccccc23)CC1	–	45	ED50 [23]: 11.6 mg/kg
78	–	O=C1SC2(CCCC2)C(=O)N1CCCCN1CCN(c2noc3ccccc23)CC1	8.1	21.5	–
25	7	O=C1CC2(CCCC2)CC(=O)N1CCCCN1CCN(c2noc3ccccc23)CC1	10.6	68.2	ED50 [3]: 20.2 mg/kg
59	5	O=C1CC2(CCCC2)CC(=O)N1CCCCN1CCN(c2noc3cc(Cl)ccc23)CC1	26	–	–
